Results reported in the EternaBench riboswitch data.

Test system: MS2 coat protein
Assay: apparent Kd, MS2 coat protein; higher = weaker binding; RNA-MaP array; FMN 200 µM where present
In short: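 Green signal from SNAP-549-labelled MS2 coat protein was normalised to red-channel RNA signal and to the median Fmax of control clusters. The protein was titrated from 0.7 or 1.5 nM, doubling to 3 µM, without and then with constant ligand, over designs transcribed by stalled E. coli RNA polymerase on Illumina sequencing-chip clusters, in 100 mM Tris-HCl pH 7.5, 80 mM KCl, 4 mM MgCl2, BSA, DTT, yeast tRNA and Tween-20. The apparent Kd is the median of filtered per-cluster binding-curve fits.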

[1] = designed as: OFF switch for flavin mononucleotide, no ligand
[2] = ligand present: flavin mononucleotide, designed as: OFF switch for flavin mononucleotide
[3] = designed as: ON switch for flavin mononucleotide, no ligand
[4] = ligand present: flavin mononucleotide, designed as: ON switch for flavin mononucleotide

Row | Sequence | apparent Kd [1] | apparent Kd [2] | apparent Kd [3] | apparent Kd [4]
1 | AUCAGCUCGUCAGGAUAUACGUCACUGCGUCAGCAGUGUGGUAAGAUCACAUGAGGAUCACCCAUGUAGAAGGGAUGAGCUGAU | 13.3 nM | 288 nM |  | 
2 | AUCAGCUCGUCAGGAUAUACGUCACUGCGUCAGCAGUGUGGUAGGAUCACAUGAGGAUCACCCAUGUAGAAGGGACGAGCUGAU | 23.8 nM | 297 nM |  | 
3 | AUCAGCUCGUCAGGAUAUACGUCACUGCGUCAGCAGUUUGGUAAGAUCACAUGAGGAUCACCCAUGUAGAAGGGACGAGCUGAU | 15.2 nM | 249 nM |  | 
4 | AUCAGCUCGUCAGGAUAUACGUCACUGCGUCGGCAGUGUGGUAAGAUCACAUGAGGAUCACCCAUGUAGAAGGGACGAGCUGAU | 14.4 nM | 280 nM |  | 
5 | AUCAGCUCGUCAGGAUAUACGUCACUGCUUCGGCAGUGUAAUAAAAUAACAUGAGGAUCACCCAUGUAGAAGGGACGAGCUGAU | 5.93 nM | 6.13 nM |  | 
6 | AUCAGCUCGUGAGGAUAUACAUCACUGCUUCGGCAGUGUGGUAAGGUCACAUGAGGAUCACCCAUGUAGAAGGCACGAGCUGAU | 13.1 nM | 279 nM |  | 
7 | AUCAGCUCGUGAGGAUAUACGUCACUGCGUCAGCAGUGUGGUAAGAUCACAUGAGGAUCACCCAUGUAGAAGGCACGAGCUGAU | 66.2 nM | 837 nM |  | 
8 | AUCAGGCAAGGAUAUGAUAUAGGACACAUGAGGAUCACCCAUGUCCACCGAACGAUCGUUUCAGAAGGUGCACAGU | 72.8 nM | 41 nM |  | 
9 | AUCAUCUUGUCAGGAUAUGCGUGUCAACGAAAGUAGACAAUCUUAAUAACAUGAGGAUCACCCAUGUAGAAGGGACGAGAUGAU | 19.8 nM | 21 nM |  | 
10 | AUCCGGAAUGUUAGGAUAUCUUGGCGCCUGUGCUUGGAGAAGGGACAUGAGGAUCACCCAUGUCCUCUCGGAAA | 13.1 nM | 14.9 nM |  | 
11 | AUCCUGCGAGGAUAUACAUAAUUUUUUUCAUUUUGACUCGAACAUGAGGAUCACCCAUGUAGAAGGUGCUACAC | 36.7 nM | 32.5 nM |  | 
12 | AUCCUGCGAGGAUAUACAUAGUGACGUCUGUUUGGUCUCAAACAUGAGGAUCACCCAUGUAGAAGGUGCGUCAC | 66.3 nM | 66.5 nM |  | 
13 | AUCCUUAACAAGGAUAUCGGGCGGGAAAUUGUUUGAGAAGGUGUGACAUGAGGAUCACCCAUGUGGCGCGUGGG | 317 nM | 257 nM |  | 
14 | AUCGUGCAGCUUUGCUGUACGCGUACAUGAGGAUCACCCAUGUAGGAUAUGGUAGGCUUUGCUUACUAGAAGGAUAGUGUGAUC | 106 nM | 33.2 nM |  | 
15 | AUCGUUGACUGGACGAGAAUAGGGCAGGAUAUACAUGAGGAUCACCCAUGUGAAGCACGAAAGAGGUAGAAGGGCCCACGUCAU |  | 20.5 nM |  | 
16 | AUCUUGAGAGGAUAUACAUGAGGAUCACCCAUGUUUCUAACACCAUGCGGUCAUUUGCGUAGAAGGCUCGUCCG | 19.9 nM | 34.1 nM |  | 
17 | AUGAGGUCAGGAUAUGCAUGGCGGGACUUGCGUCGUGGCGUGCAGAAGGGACAUGAGGAUCACCCAUGUGGAGU | 152 nM | 218 nM |  | 
18 | AUGAGUAAAGCAGGAUAUCUAUUGUCUCAGUAACAUGAGGAUCACCCAUGUAGAGAAGGGCUAAGUCUUACUCUUCGGAGAUGA | 12.3 nM | 13.4 nM |  | 
19 | AUGAGUGUAAUGAUUGAGCCACUGCAGGAUAUCACAUGAGGAUCACCCAUGUGUCAGCCUCGGAGUGAGAAGGGCGGUUUCUUA | 5.38 nM | 10.6 nM |  | 
20 | AUGCAACAUGAGGAUCACCCAUGUGAGGAUAUCGUAUAAUACUGUUGAAAUAUUUAGACGAGAAGGCACACCGU | 29.7 nM | 47.3 nM |  | 
21 | AUGCUAGUGUGAGGAUAUCAACAUGAGGAUCACCCAUGUUGGAAGUACACGACAUGCGGUACACCUGAGAAGGUACAUUAGCAU | 19.6 nM | 25.4 nM |  | 

Row | Sequence | apparent Kd [1] | apparent Kd [2] | apparent Kd [3] | apparent Kd [4]
22 | AUGCUAGUGUGAGGAUAUCAACAUGAGGAUCACCCAUGUUGGAAGUACACGACAUGCGGUACAUUUGAGAAGGUACAUUAGCAU | 58.2 nM | 108 nM |  | 
23 | AUGCUAGUGUGAGGAUAUUAGGCACAUGAGGAUCACCCAUGUAAGAUCAUGACGAUCACGCAUGAUAAGAAGGUACAUUAGCAU | 40 nM | 47 nM |  | 
24 | AUGCUUCACACAGGAUAUACAUGAGGAUCACCCAUGUGUCCAAAGUAGCCGACACGAGCUACGCGGUAGAAGGGUGUGAAGCAU | 18.6 nM | 52.2 nM |  | 
25 | AUGGGUGUACCUUCACAUGAGGAUCACCCAUGUACGGGUGCGCAGGAUAUCCCAAAAGUCAGUAAGGAGAAGGGCGUAUGCCUG | 312 nM | 306 nM |  | 
26 | AUGGUCAUGUUAGGAUAUGACGCGCUGUACGCAUCAGAAGGAACAUGAGGAUCACCCAUGUAUAGAGUAUUAUCGCUUACUCUC | 52.7 nM | 85.3 nM |  | 
27 | AUGGUUGUCGUAGGAUAUGUAGGAUAUUCCUACAUGAGGAUCACCCAUGUUCGCAUGGAAGAAGGACGGAAGGACGAUGACCAA |  |  | 249 nM | 118 nM
28 | AUGUGGUGCGUAGGAUAUCAUUGAGGGUAACCCUGAGAAGGACGUGAGGACAUGAGGAUCACCCAUGUGGAUCACCCAUGUCAU | 150 nM | 301 nM |  | 
29 | AUGUUACAUGAGGAUCACCCAUGUGAGGAUAUGUGUAUCCCUAAAAAAGUGUGGGACCAUAGAAGGCACUUGGA | 62.9 nM | 98.1 nM |  | 
30 | AUUAAACAUGAGGAUCACCCAUGUCAACAAAGUCGAGGAUAUGGGCAUAUUAUCUUAUUACCAGAAGGCGAAUAAU |  |  | 390 nM | 44 nM
31 | AUUACAAUUGUAUACAUGAGGAUCACCCAUGUUAUAAGUCAUGAGGAUAUGGUAUUGUAGUUAUUCCAGAAGGCAUAUAGCUAA |  |  | 14.3 nM | 9.2 nM
32 | AUUAUGUUAGGAUAUGCUUAUGGUGGAUAAUCAGAUAUGAUGCAGAAGGGACAUGAGGAUCACCCAUGUACUGU | 20.8 nM | 23.6 nM |  | 
33 | AUUAUUAUAUUAUACAUGAGGAUCACCCAUGUUAUAAGUCAUGAGGAUAUGGUAUUGUAGUUUUUCCAGAAGGCAUUUAACUUA |  |  | 10.3 nM | 6.04 nM
34 | AUUCAGCGGAACUUGACAUCCCUACAUGAGGAUCACCCAUGUCAGGAUAUAUGCUCUCGAGCUGCAUAGAAGGGACAUAGUGGG | 48.2 nM | 67 nM |  | 
35 | AUUGAUGUUGAGGAUAUGCUUUUAUUUAUAAUAGCAGAAGGCGAUACAUGAGGAUCACCCAUGUUCAUGGUUUU | 24.9 nM | 33.6 nM |  | 
36 | AUUGGUUAAGGAUAUCCCUUAGCAGACAUGAGGAUCACCCAUGUCGUCAUGAGGCCAGGCGGAGAAGGUGACUAAU | 55.4 nM | 35.8 nM |  | 
37 | AUUGUUAAGGUAGGAUAUAGUAAAAUGAUUUAAUUAGAAGGAUCUCACAUGAGGAUCACCCAUGUAAUAGGAUUACCCAUGUAU | 32.8 nM | 23.6 nM |  | 
38 | AUUGUUUUCAUAGGAUAUUGACAUUUAUUUAUUCAAGAAGGAUGAUUACAUGAGGAUCACCCAUGUUAUUAUGGAUUAACUAGU | 23.7 nM | 43.2 nM |  | 
39 | AUUUAAAUGUCAGGAUAUGGUAGUUUAUACUUAUUAGAAGGGAUAAUUAUACUCAAGUACAUGAGGAUCACCCAUGUUAAAUCA |  |  | 21.9 nM | 21.5 nM
40 | AUUUAAUUUAGCGAGAUCACAUGAGGAUCACCCAUGUAUAUAUAGGAUAUCAGCUCGAAUAGAGCUGAGAAGGAUAUAUACCGC | 90.3 nM | 157 nM |  | 
41 | AUUUAGUGAGGAUAUGUGGCUUCGAUCGUGAGAUCGAGGCUACAGAAGGCACAUGAGGAUCACCCAUGUUCCUU | 13.2 nM | 55.9 nM |  | 
42 | AUUUAUCUAGGAUAUACAUGAGGAUCACCCAUGUUGAAGCGUAGGUACCUUUCCGAAUGUAGAAGGAGAGCACC | 19.9 nM | 22.2 nM |  | 
